Measurements of several laboratories.
Lines come from different studies, so protocols differ.
Target: Homeodomain-interacting protein kinase 2 (HIPK2, Homo sapiens, UniProt Q9H2X6)

Compound	assay	conditions	quantity	result
CCCS(=O)(=O)Nc1ccc(F)c(C(=O)c2c[nH]c3ncc(-c4ccc(Cl)cc4)cc23)c1F	enzyme activity, inhibitor	1 µM	inhibition	< 10%
N#Cc1ccc(Nc2ccc3[nH]c(=O)[nH]c3c2)c(Cl)c1	cell-free assay, competition with immobilised ligand	1 µM	remaining binding	100%
O=C(O)c1ccc2c(c1)nc(NCCc1cccc(Cl)c1)c1ncncc12	enzyme activity, inhibitor, radiometric	1 µM	remaining activity	36%
COc1cc(-c2cn(C3CCc4c(F)cccc4N(CC(F)(F)F)C3=O)nn2)ccc1-n1cnc(C)c1 (stereo not drawn)	cell-free assay, competition with immobilised ligand	1 µM	remaining binding	100%
O=C1NC(=O)c2cc(Nc3ccc(F)cc3)c(Nc3ccc(F)cc3)cc21	cell-free assay	0.5 µM	remaining signal	96.6%
CCN(CC)CCNC(=O)c1c(C)[nH]c(/C=C2\C(=O)Nc3ccc(F)cc32)c1C	enzyme activity, inhibitor	10 µM	inhibition	89%
O=C(O)c1ccc2c(c1)nc(Nc1ccc(F)c(Cl)c1)c1ncncc12	enzyme activity, inhibitor, radiometric	1 µM	remaining activity	2%
Clc1ccc(Nc2nnc(Cc3ccncc3)c3ccccc23)cc1	cell-free assay	0.5 µM	remaining signal	101%
COc1cccc(CNC(=O)c2nc3scc(COCc4ccc(C(=O)O)cc4)c3c(=O)[nH]2)c1	cell-free assay, competition with immobilised ligand	1 µM	remaining binding	72.9%
COc1cc(-c2cc(-c3ccc(N4CCNCC4)cc3)cnc2C)cc(OC)c1OC	enzyme activity, inhibitor	1 µM	inhibition	2%
Cc1ccc(NC(=O)c2ccc(CN3CCN(C)CC3)cc2)cc1Nc1nc(-c2cccnc2)cs1	cell-free assay	0.5 µM	remaining signal	90.8%
Cc1c(NC(=O)c2cc(C(N)=O)nc3cc(F)ccc23)c(C(F)(F)F)nn1Cc1ccc(C#N)cc1	cell-free assay, competition with immobilised ligand	1 µM	remaining binding	83%
COc1cccc(CCNc2nc3cc(C(=O)O)ccc3c3cnccc23)c1	enzyme activity, inhibitor, radiometric	1 µM	remaining activity	10%
Cc1ccc(NC(=O)c2ccc(C)c(C(F)(F)F)c2)cc1C#Cc1nn(C2CCC(O)CC2)c2ncnc(N)c12 (stereo not drawn)	cell-free assay	10 µM	remaining signal	99%
O=C(O)c1ccc2c(c1)nc(Nc1ccccc1)c1ccncc12	enzyme activity, inhibitor, radiometric	1 µM	remaining activity	10%
CC/C(=N\NC(=O)NCc1cccc(O)c1)c1ccc(O)c(C)c1O	enzyme activity, inhibitor	0.1 µM	inhibition	2.1%
O=C(Nc1ccc(Oc2ccc(F)cc2)cc1)N1CCc2ncccc2[C@H]1c1ccc(F)cc1	cell-free assay, competition with immobilised ligand	1 µM	remaining binding	79%
O=C(O)c1ccc2c(c1)nc(NCc1ccccc1)c1ccncc12	enzyme activity, inhibitor, radiometric	1 µM	remaining activity	51%
CC(=O)N1CCC(c2ccc(C(=O)NC3=NCCN3)cc2C(F)(F)F)CC1	cell-free assay, competition with immobilised ligand	1 µM	remaining binding	100%
Cc1cc(NC(=O)c2cccc3cc(-c4cccc5[nH]nc(N)c45)ccc23)ccc1F	enzyme activity, inhibitor	0.1 µM	activity vs control	103%
C[C@H](c1cccc(C#N)c1)n1cc(Cl)cc(C(N)=O)c1=N	cell-free assay, competition with immobilised ligand	1 µM	remaining binding	100%
O=C(O)c1ccc2c(c1)nc(Nc1cccc(F)c1)c1ccncc12	enzyme activity, inhibitor, radiometric	1 µM	remaining activity	-1%
Cc1ccc(Nc2nccc(N(C)c3ccc4c(C)n(C)nc4c3)n2)cc1S(N)(=O)=O	enzyme activity, inhibitor	0.3 µM	inhibition	7%
O=C(O)c1ccc2c(c1)nc(NCCc1cccc(Cl)c1)c1ccncc12	enzyme activity, inhibitor, radiometric	1 µM	remaining activity	20%
COc1ccc2c(c1)O[C@H](c1ccc(OC)c(OC)c1)C[C@@H]2NC(=O)C1(c2ccc3c(c2)OC(F)(F)O3)CC1	cell-free assay, competition with immobilised ligand	1 µM	remaining binding	98%
COc1cccc(CCNc2nc3cc(C(=O)O)ccc3c3cncnc23)c1	enzyme activity, inhibitor, radiometric	1 µM	remaining activity	22%
COc1cc2ncnc(Nc3ccc(Oc4ccccc4)cc3C)c2cc1OC	enzyme activity, inhibitor	1 µM	inhibition	3%
